Assay results taken from ChEMBL document CHEMBL5390282, “Discovery of tert-Butyl Ester Based 6-Diazo-5-oxo-l-norleucine Prodrugs for Enhanced Metabolic Stability and Tumor Delivery” (J Med Chem, 2023).

What was measured:
[1] = Prodrug conversion in C57BL/6 mouse model with CES-/- bearing mouse EL4 cells assessed as concentration of DON release in tumor administered subcutaneously at 1 mg/kg DON equivalent measured after 30 mins; type: ADME, organism-based; conditions: in vivo, sc, 0.5 h, read-out: Drug metabolism
Procedure, shortened: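 Male and female CES1–/– C57BL/6 mice, 6–8 weeks old, each carrying a flank EL4 tumour (1 × 10^6 cells SC in PBS, grown to about 400 mm3). Prodrug dissolved just before use in ethanol:Tween 80:saline (5:10:85) and given once SC at 1 mg/kg DON equivalent, n = 3. At 30 min, plasma and tumour collected. DON measured by LC-MS/MS after dabsyl chloride derivatization, glutamate-d5 internal standard, calibration 0.03–100 nmol/mL.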

[2] = Prodrug conversion in human P493B cells suspended in human plasma assessed as DON metabolite concentration at 20 uM incubated for 1 hr; type: ADME, cell-based
Procedure, shortened: (§1)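 P493B cells resuspended in human plasma at 10 million cells/mL and preincubated 5 min at 37 °C. Prodrug spiked at 20 μM final and incubated 1 h at 37 °C, in triplicate. Cells pelleted at 1000g. Plasma and pellet each analysed by LC-MS for intact prodrug and DON, with calibration made in each matrix. Partitioning expressed as cell/plasma ratio.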

[3] = Stability in human P493B cells suspended in human plasma assessed as DON metabolite release at 20 uM incubated for 1 hr; type: ADME, cell-based; procedure, shortened: as §1
[4] = Chemical stability of compound at pH 7.4 at 10 uM incubated for 24 hrs by HRMS analysis; type: physicochemical; conditions: buffer, pH 7.4, 24 h
Procedure, shortened: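 Prodrug spiked at 10 μM into pH 7.4 buffer and held at 37 °C for 24 h. Loss of prodrug followed by HRMS.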

[5] = Stability in human plasma suspended with human P493B cells assessed as tumor cell to plasma partitioning at 20 uM incubated for 1 hr; type: ADME; procedure, shortened: as §1
[6] = Stability in human P493B cells suspended in human plasma assessed as tumor cell to plasma partitioning ratio at 20 uM incubated for 1 hr; type: ADME, cell-based; procedure, shortened: as §1
P493B = test: Antiproliferative activity against human P493B cells assessed as reduction in cell viability incubated for 72 hrs by Cell Titer 96 Aqueous assay; type: functional, cell-based
Procedure, shortened: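 P493B lymphoma cells seeded at 20 000 cells/well. Test agent added as half-log serial dilutions in 0.2% DMSO final, then 72 h growth. CellTiter 96 AQueous reagent added for 2 h and absorbance read at 490 nm. Viability scaled between untreated cells (100%) and cell-free medium (0%). EC50 obtained by nonlinear regression of log-transformed data.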

[7] = Prodrug conversion in jejunum of C57BL/6 mouse model with CES-/- bearing mouse EL4 cells assessed as AUC (0 to t) of DON metabolite at 2.9 mg/kg, sc measured upto 6 hrs by LC-MS analysis; type: ADME, organism-based; conditions: in vivo
Procedure, shortened: (§2)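 CES1–/– C57BL/6 mice with flank EL4 tumours (about 400 mm3) dosed SC at 2.9 mg/kg (1 mg/kg DON equivalent) in ethanol:Tween 80:saline (5:10:85). Plasma, tumour and jejunum sampled 0–6 h after dosing. DON quantified by LC-MS/MS after dabsyl chloride derivatization, glutamate-d5 internal standard. Cmax, Tmax and AUC derived by noncompartmental analysis.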

[8] = Prodrug conversion in plasma of C57BL/6 mouse model with CES-/- bearing mouse EL4 cells assessed as AUC of DON metabolite at 2.9 mg/kg, sc measured upto 6 hrs by LC-MS analysis; type: ADME, organism-based; set-up: time < 6 hrs, dose 2.9 mg/kg, route sc; conditions: in vivo; procedure, shortened: as §2
[9] = Prodrug conversion of C57BL/6 mouse model with CES-/- bearing mouse EL4 cells assessed as ratio of DON metabolite AUC (0 to t) in tumor to plasma at 2.9 mg/kg, sc measured upto 6 hrs by LC-MS analysis; type: ADME, organism-based; conditions: tumour; procedure, shortened: as §2
[10] = Prodrug conversion in plasma of C57BL/6 mouse model with CES-/- bearing mouse EL4 cells assessed as Tmax of DON metabolite at 2.9 mg/kg, sc measured upto 6 hrs by LC-MS analysis; type: ADME, organism-based; conditions: in vivo; procedure, shortened: as §2
[11] = Prodrug conversion in jejunum of C57BL/6 mouse model with CES-/- bearing mouse EL4 cells assessed as Tmax of DON metabolite at 2.9 mg/kg, sc measured upto 6 hrs by LC-MS analysis; type: ADME, organism-based; conditions: in vivo; procedure, shortened: as §2
[12] = Prodrug conversion in jejunum of C57BL/6 mouse model with CES-/- bearing mouse EL4 cells assessed as half life of DON metabolite at 2.9 mg/kg, sc measured upto 6 hrs by LC-MS analysis; type: ADME, organism-based; conditions: in vivo; procedure, shortened: as §2
[13] = Prodrug conversion in plasma of C57BL/6 mouse model with CES-/- bearing mouse EL4 cells assessed as AUC (0 to t) of DON metabolite at 2.9 mg/kg, sc measured upto 6 hrs by LC-MS analysis; type: ADME, organism-based; conditions: in vivo; procedure, shortened: as §2
[14] = Prodrug conversion in tumor of C57BL/6 mouse model with CES-/- bearing mouse EL4 cells assessed as Tmax of DON metabolite at 2.9 mg/kg, sc measured upto 6 hrs by LC-MS analysis; type: ADME, organism-based, Neoplasm; conditions: in vivo; procedure, shortened: as §2
[15] = Prodrug conversion in plasma of C57BL/6 mouse model with CES-/- bearing mouse EL4 cells assessed as Cmax of DON metabolite at 2.9 mg/kg, sc measured upto 6 hrs by LC-MS analysis; type: ADME, organism-based; set-up: time < 6 hrs, dose 2.9 mg/kg, route sc; conditions: in vivo; procedure, shortened: as §2
[16] = Prodrug conversion in tumor of C57BL/6 mouse model with CES-/- bearing mouse EL4 cells assessed as half life of DON metabolite at 2.9 mg/kg, sc measured upto 6 hrs by LC-MS analysis; type: ADME, organism-based, Neoplasm; conditions: in vivo; procedure, shortened: as §2
[17] = Prodrug conversion in C57BL/6 mouse model with CES-/- bearing mouse EL4 cells assessed as ratio of DON metabolite AUC in tumor to plasma at 2.9 mg/kg, sc measured upto 6 hrs by LC-MS analysis; type: ADME, organism-based; conditions: tumour; procedure, shortened: as §2
[18] = Prodrug conversion in tumor of C57BL/6 mouse model with CES-/- bearing mouse EL4 cells assessed as Cmax of DON metabolite at 2.9 mg/kg, sc measured upto 6 hrs by LC-MS analysis; type: ADME, organism-based, Neoplasm; set-up: dose 2.9 mg/kg, time < 6 hrs, route sc; conditions: in vivo; procedure, shortened: as §2
[19] = Prodrug conversion in tumor of C57BL/6 mouse model with CES-/- bearing mouse EL4 cells assessed as AUC (0 to t) of DON metabolite at 2.9 mg/kg, sc measured upto 6 hrs by LC-MS analysis; type: ADME, organism-based, Neoplasm; conditions: in vivo; procedure, shortened: as §2
[20] = Prodrug conversion in plasma of C57BL/6 mouse model with CES-/- bearing mouse EL4 cells assessed as half life of DON metabolite at 2.9 mg/kg, sc measured upto 6 hrs by LC-MS analysis; type: ADME, organism-based; conditions: in vivo; procedure, shortened: as §2
[21] = Prodrug conversion of C57BL/6 mouse model with CES-/- bearing mouse EL4 cells assessed as ratio of DON metabolite AUC (0 to t) in tumor to jejunum at 2.9 mg/kg, sc measured upto 6 hrs by LC-MS analysis; type: ADME, organism-based; conditions: in vivo; procedure, shortened: as §2
[22] = Prodrug conversion in C57BL/6 mouse model with CES-/- bearing mouse EL4 cells assessed as ratio of DON metabolite AUC in tumor to jejunum at 2.9 mg/kg, sc measured upto 6 hrs by LC-MS analysis; type: ADME, organism-based; conditions: in vivo; procedure, shortened: as §2
[23] = Drug concentration in jejunum of C57BL/6 mouse model with CES-/- bearing mouse EL4 cells at 2.9 mg/kg, sc measured upto 6 hrs by LC-MS analysis; type: ADME, organism-based; procedure, shortened: as §2
[24] = Prodrug conversion in jejunum of C57BL/6 mouse model with CES-/- bearing mouse EL4 cells assessed as AUC of DON metabolite at 2.9 mg/kg, sc measured upto 6 hrs by LC-MS analysis; type: ADME, organism-based; set-up: dose 2.9 mg/kg, time < 6 hrs, route sc; conditions: in vivo; procedure, shortened: as §2
[25] = Prodrug conversion in tumor of C57BL/6 mouse model with CES-/- bearing mouse EL4 cells assessed as AUC of DON metabolite at 2.9 mg/kg, sc measured upto 6 hrs by LC-MS analysis; type: ADME, organism-based, Neoplasm; set-up: time < 6 hrs, dose 2.9 mg/kg, route sc; conditions: in vivo; procedure, shortened: as §2
[26] = Prodrug conversion in jejunum of C57BL/6 mouse model with CES-/- bearing mouse EL4 cells assessed as Cmax of DON metabolite at 2.9 mg/kg, sc measured upto 6 hrs by LC-MS analysis; type: ADME, organism-based; set-up: dose 2.9 mg/kg, time < 6 hrs, route sc; conditions: in vivo; procedure, shortened: as §2

CN(C)CC(=O)N[C@@H](CCc1ccccc1)C(=O)N[C@@H](CCC(=O)C=[N+]=[N-])C(=O)OC(C)(C)C
concentration [1]: 4.52 µM

CN(C)CC(=O)N[C@@H](Cc1ccc(C(F)(F)F)cc1)C(=O)N[C@@H](CCC(=O)C=[N+]=[N-])C(=O)OC(C)(C)C
concentration [1]: 4.16 µM

CC(=O)N[C@@H](Cc1c[nH]c2ccccc12)C(=O)N[C@@H](CCC(=O)C=[N+]=[N-])C(=O)OC(C)C [SIRPIGLENASTAT]
Drug metabolism [2]: 9.1 µM | Stability [3]: Unstable | Stability [4]: Stable | Stability [5]: Stable | concentration [1]: 1.21 µM | Ratio [6]: 180 | Activity (P493B): Dose-Dependent Effect

CN(C)CC(=O)N[C@@H](Cc1ccccc1)C(=O)N[C@@H](CCC(=O)C=[N+]=[N-])C(=O)OC(C)(C)C
AUCt [7]: 3.13 nmol·h/g | AUC [8]: 3.97 µM·h | Ratio AUC [9]: 3.6 | Tmax [10]: 30 min | Tmax [11]: 60 min | t1/2 [12]: 59.4 min | Drug metabolism [2]: 46.7 µM | Stability [3]: Unstable | AUCt [13]: 3.8 nmol·h/g | Tmax [14]: 30 min | Stability [4]: Stable | Cmax [15]: 1.86 µM | t1/2 [16]: 83.4 min | Stability [5]: Stable | Ratio AUC [17]: 3.63 | Cmax [18]: 5.49 µM | concentration [1]: 5.49 µM | AUCt [19]: 13.7 nmol·h/g | Ratio [6]: 140 | Activity (P493B): Dose-Dependent Effect | t1/2 [20]: 87 min | Ratio AUC [21]: 4.4 | Ratio AUC [22]: 3.92 | concentration at 6 h [23]: < 0.01 µM | AUC [24]: 3.67 µM·h | AUC [25]: 14.4 µM·h | Cmax [26]: 1.54 µM
